Experiments:
[1] = tested on: Human hepatocellular carcinoma cell line (HepG2); test: MTT cytotoxicity assay, HepG2; type: cell-based; details: for IC50: Homo sapiens, HepG2, 24 h, read-out: IC50 (μM) HePG2; for cytotoxic activity, class in words, HepG2: MTT assay
Method in brief: (§1)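 Cells grown in RPMI-1640 with 10% FBS, penicillin 100 units/mL and streptomycin 100 μg/mL at 37 °C, 5% CO2. Seeded at 1.0 × 10^4 cells/well for 48 h, then exposed to a range of test compound concentrations for 24 h, with CA-4 as positive control. MTT (5 mg/mL solution) added for 4 h, formazan dissolved in DMSO, absorbance read at 570 nm. IC50 = 50% growth inhibition, mean ± SD.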

[2] = tested on: Human colorectal carcinoma cell line (HCT-116); test: MTT cytotoxicity assay, HCT-116; type: cell-based; details: for IC50: Homo sapiens, HCT-116, 24 h, read-out: IC50 (μM) HCT-116; for cytotoxic activity, class in words, HCT-116: MTT assay
Method in brief: as §1

[3] = tested on: Human breast adenocarcinoma cell line (MCF-7); test: MTT cytotoxicity assay, MCF-7; type: cell-based; details: for IC50: Homo sapiens, MCF7, 24 h, read-out: IC50 (μM) MCF-7; for cytotoxic activity, class in words, MCF-7: MTT assay
Method in brief: as §1

[4] = tested on: Epitheloid cervix carcinoma cell line (HeLa); test: MTT cytotoxicity assay, HeLa; type: cell-based, human; details: for IC50: Homo sapiens, 24 h, read-out: IC50 (μM) HeLa; for cytotoxic activity, class in words, HeLa: MTT assay
Method in brief: as §1

[5] = tested on: tubulin; test: In vitro tubulin polymerization inhibition assay; type: biochemical; details: read-out: IC50 (μM) tubulin polymerization inhibition; 4 mg/mL tubulin, 37 °C, OD340, mean ± SD from three independent experiments
[6] = cited from earlier work
[7] = tested on: HepG2, HCT-116, MCF-7, and HeLa cell lines; test: MTT cytotoxicity assay, statements over the four tested cell lines; type: cell-based, human; details: all tested cell lines
Method in brief: as §1

Row | IC50 [5] [µM] | Compound | IC50 [1] [µM] | IC50 [2] [µM] | IC50 [3] [µM] | IC50 [4] [µM] | solubility in water [6] | cytotoxic effect, class in words, tested cell lines [7] | cytotoxic activity, class in words, HepG2 [1] | cytotoxic activity, class in words, HCT-116 [2] | cytotoxic activity, class in words, MCF-7 [3] | cytotoxic activity, class in words, HeLa [4]
1 | […] | COc1ccc(/C=C\c2cc(OC)c(OC)c(OC)c2)cc1O [CA-4, combretastatin A-4, reference compound] | 4.5 ± 0.2 | 5.23 ± 0.3 | 4.17 ± 0.2 | 5.57 ± 0.3 | weakly soluble in water | – | – | – | – | –
2 | – | COc1cc(-c2csc(NC(=O)CCl)n2)cc(OC)c1OC [Compound 4, 2-Chloro-N-(4-(3,4,5-trimethoxyphenyl)thiazol-2-yl)acetamide] | 62.6 ± 3.1 | 69 ± 3.5 | 62.9 ± 3.1 | 76.9 ± 3.8 | – | weak (51–100 (weak)) | – | – | – | –
3 | – | COc1cc(-c2csc(NC(=O)CNCCO)n2)cc(OC)c1OC [Compound 5a, 2-((2-Hydroxyethyl)amino)-N-(4-(3,4,5-trimethoxyphenyl)thiazol-2-yl)acetamide] | 22 ± 1.1 | 29.4 ± 1.5 | 30 ± 1.5 | 50.9 ± 2.5 | – | moderate (21–50 (moderate)) | – | – | – | –
4 | – | CCCCNCC(=O)Nc1nc(-c2cc(OC)c(OC)c(OC)c2)cs1 [Compound 5b, 2-(Butylamino)-N-(4-(3,4,5-trimethoxyphenyl)thiazol-2-yl)acetamide] | 10.9 ± 0.5 | 24.4 ± 1.2 | 22.8 ± 1.1 | 28.3 ± 1.4 | – | – | strong (11–20 (strong)) | – | – | –
5 | 2.95 ± 0.18 | COc1cc(-c2csc(NC(=O)CNC(C)C)n2)cc(OC)c1OC [Compound 5c, 2-(Isopropylamino)-N-(4-(3,4,5-trimethoxyphenyl)thiazol-2-yl)acetamide] | 11.9 ± 0.6 | 12.9 ± 0.6 | 15.5 ± 0.8 | 16 ± 0.8 | – | strong (11–20 (strong)) | – | – | – | –
6 | 4.5 ± 0.27 | COc1cc(-c2csc(NC(=O)CN3CCNCC3)n2)cc(OC)c1OC [Compound 6a, 2-(Piperazin-1-yl)-N-(4-(3,4,5-trimethoxyphenyl)thiazol-2-yl)acetamide] | 8.17 ± 0.4 | 28.9 ± 1.4 | 40.9 ± 2 | 47.7 ± 2.4 | – | – | – | – | – | –
7 | – | COc1cc(-c2csc(NC(=O)CN3CCN(C)CC3)n2)cc(OC)c1OC [Compound 6b, 2-(4-Methylpiperazin-1-yl)-N-(4-(3,4,5-trimethoxyphenyl)thiazol-2-yl)acetamide] | 74.6 ± 3.7 | 83.7 ± 4.2 | 65.3 ± 3.3 | 87.3 ± 4.4 | – | – | – | – | – | –
8 | – | CCN1CCN(CC(=O)Nc2nc(-c3cc(OC)c(OC)c(OC)c3)cs2)CC1 [Compound 6c, 2-(4-Ethylpiperazin-1-yl)-N-(4-(3,4,5-trimethoxyphenyl)thiazol-2-yl)acetamide] | 33.9 ± 1.7 | 37.2 ± 1.9 | 41.4 ± 2.1 | 48.2 ± 2.4 | – | – | – | – | – | –
9 | 5 ± 0.3 | COc1cc(-c2csc(NC(=O)CN3CCN(c4ccc(F)cc4)CC3)n2)cc(OC)c1OC [Compound 6d, 2-(4-(4-Fluorophenyl)piperazin-1-yl)-N-(4-(3,4,5-trimethoxyphenyl)thiazol-2-yl)acetamide] | 4.03 ± 0.2 | 15.7 ± 0.8 | 9.64 ± 0.5 | 18.7 ± 0.9 | – | – | – | – | – | –
10 | 3.72 ± 0.23 | COc1cc(-c2csc(NC(=O)CN3CCOCC3)n2)cc(OC)c1OC [Compound 6e, 2-Morpholino-N-(4-(3,4,5-trimethoxyphenyl)thiazol-2-yl)acetamide] | 19.8 ± 1 | 18 ± 0.9 | 39.1 ± 2 | 58.8 ± 2.9 | – | – | strong (11–20 (strong)) | strong (11–20 (strong)) | – | –
11 | – | COc1cc(-c2csc(NC(=O)CNc3ccccc3)n2)cc(OC)c1OC [Compound 7a, 2-(Phenylamino)-N-(4-(3,4,5-trimethoxyphenyl)thiazol-2-yl)acetamide] | 94.1 ± 4.7 | 52.5 ± 2.6 | > 100 | 54.1 ± 2.7 | – | – | weak (51–100 (weak)) | weak (51–100 (weak)) | weak (51–100 (weak)) | noncytotoxic (above 100 (noncytotoxic))
12 | – | COc1cc(-c2csc(NC(=O)CNc3ccc(Br)cc3)n2)cc(OC)c1OC [Compound 7b, 2-((4-Bromophenyl)amino)-N-(4-(3,4,5-trimethoxyphenyl)thiazol-2-yl)acetamide] | 34.2 ± 1.7 | 9.35 ± 0.5 | 44.8 ± 2.2 | 13.1 ± 0.7 | – | – | – | – | – | –
13 | 2 ± 0.12 | COc1cc(-c2csc(NC(=O)CNc3ccc([N+](=O)[O-])cc3)n2)cc(OC)c1OC [Compound 7c, 2-((4-Nitrophenyl)amino)-N-(4-(3,4,5-trimethoxyphenyl)thiazol-2-yl)acetamide] | 6.26 ± 0.3 | 7.3 ± 0.4 | 10 ± 0.5 | 9.85 ± 0.5 | – | – | – | – | – | –
14 | 3.42 ± 0.21 | COc1cc(-c2csc(NC(=O)CNc3ccc(Br)c(C(F)(F)F)c3)n2)cc(OC)c1OC [Compound 7d, 2-((4-Bromo-3-(trifluoromethyl)phenyl)amino)-N-(4-(3,4,5-trimethoxyphenyl)thiazol-2-yl)acetamide] | 28.1 ± 1.4 | 33.1 ± 1.7 | 41.4 ± 2.1 | 29.8 ± 1.5 | – | – | – | – | – | –
15 | – | COc1cc(-c2csc(NC(=O)CNc3ccc(N4CCOCC4)cc3)n2)cc(OC)c1OC [Compound 7e, 2-((4-Morpholinophenyl)amino)-N-(4-(3,4,5-trimethoxyphenyl)thiazol-2-yl)acetamide] | 25.7 ± 1.3 | 31.2 ± 1.6 | 35 ± 1.7 | 41.5 ± 2.1 | – | – | – | – | – | –
16 | 3.91 ± 0.24 | COc1cc(-c2csc(NC(=O)CNN)n2)cc(OC)c1OC [Compound 8, 2-Hydrazinyl-N-(4-(3,4,5-trimethoxyphenyl)thiazol-2-yl)acetamide] | 3.35 ± 0.2 | 5.32 ± 0.3 | 8.66 ± 0.4 | 6.15 ± 0.3 | – | – | – | – | – | –
17 | 2.38 ± 0.14 | COc1cc(-c2csc(NC(=O)CN/N=C3\C(=O)Nc4ccc(Cl)cc43)n2)cc(OC)c1OC [Compound 9a, (Z)-2-(2-(5-Chloro-2-oxoindolin-3-ylidene)hydrazinyl)-N-(4-(3,4,5-trimethoxyphenyl)thiazol-2-yl)acetamide] | 7.32 ± 0.4 | 10.1 ± 0.5 | 9.8 ± 0.5 | 10.6 ± 0.5 | – | – | – | – | – | –
18 | 4.21 ± 0.26 | COc1cc(-c2csc(NC(=O)CN/N=C3\C(=O)Nc4ccc(C)cc43)n2)cc(OC)c1OC [Compound 9b, (Z)-2-(2-(5-Methyl-2-oxoindolin-3-ylidene)hydrazinyl)-N-(4-(3,4,5-trimethoxyphenyl)thiazol-2-yl)acetamide] | 8.04 ± 0.4 | 9.93 ± 0.5 | 11.6 ± 0.6 | 13.4 ± 0.7 | – | – | – | – | – | –
19 | – | COc1cc(-c2csc(Nc3csc(N)n3)n2)cc(OC)c1OC [Compound 10, N^4-(4-(3,4,5-Trimethoxyphenyl)thiazol-2-yl)thiazole-2,4-diamine] | 49.6 ± 2.5 | 55.3 ± 2.8 | 60.6 ± 3 | 48 ± 2.4 | – | moderate-to-weak | – | – | – | –
20 | – | COc1cc(-c2csc(NC(=O)NCCCl)n2)cc(OC)c1OC [Compound 11, 1-(2-Chloroethyl)-3-(4-(3,4,5-trimethoxyphenyl)thiazol-2-yl)urea] | 93 ± 4.6 | 86.7 ± 4.3 | 95.8 ± 4.8 | 89.9 ± 4.5 | – | weak (51–100 (weak)) | – | – | – | –
21 | – | COc1cc(-c2csc(NC(=O)NCCNc3ccccc3)n2)cc(OC)c1OC [Compound 12, 1-(2-(Phenylamino)ethyl)-3-(4-(3,4,5-trimethoxyphenyl)thiazol-2-yl)urea] | > 100 | 88.5 ± 4.4 | > 100 | 91.8 ± 4.6 | – | – | – | – | – | –
22 | 5.11 ± 0.31 | CCN1CCN(CCNC(=O)Nc2nc(-c3cc(OC)c(OC)c(OC)c3)cs2)CC1 [Compound 13a, 1-(2-(4-Ethylpiperazin-1-yl)ethyl)-3-(4-(3,4,5-trimethoxyphenyl)thiazol-2-yl)urea] | 14.2 ± 0.7 | 20.1 ± 1 | 16.9 ± 0.8 | 32.4 ± 1.6 | – | – | strong (11–20 (strong)) | strong (11–20 (strong)) | strong (11–20 (strong)) | moderate (21–50 (moderate))
23 | – | COc1cc(-c2csc(NC(=O)NCCN3CCOCC3)n2)cc(OC)c1OC [Compound 13b, 1-(2-Morpholinoethyl)-3-(4-(3,4,5-trimethoxyphenyl)thiazol-2-yl)urea] | 25.7 ± 1.3 | 27.4 ± 1.4 | 32 ± 1.6 | 43.9 ± 2.2 | – | – | – | – | – | –
